PolyA inh: polyadenylation inhibitors in yeast reporter cells, primary screen, luminescence, S. cerevisiae | S. cerevisiae SKY197-pL101 polyadenylation reporter, beta-gal luminescence; efflux-impaired pdr1/pdr3 knockout yeast; score 100 = 6 SD above DMSO | activity score, % at 12 µM | 300,000 compounds, 0.02% hits | AID 1875, 2009;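 active = lowest replicate activity score at least 50, where 100 means six control SD above control mean; inconclusive = lowest score under 50 but half or more replicates reach 50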;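 also: yeast exposed to compound for 9 h at 30 °C; higher score means more reporter readthrough which indicates perturbed polyadenylation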
AI-2 QS modul: Vibrio harveyi AI-2 quorum sensing modulators, primary screen, JMH597 strain, luminescence/OD600 ratio. Vibrio harveyi JMH597 AI-2 luminescence/OD600 ratio, 9 h; stronger effect = lower value; strain lacks LuxN and CqsS sensors; 0 = neutral-control median. activity change, % at 7.5 µM. 300,000 compounds, 0.4% hits; in the data active = activity change below about -75%, passing the limit was not always enough; inconclusive = no clear call, values can overlap the other calls;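 also: luminescence divided by OD600 gain over 9 h not by final OD600 alone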
Efflux pump mplx: inhibitors of Candida efflux pumps in yeast, primary screen, S. cerevisiae, Nile Red, multiplex. S. cerevisiae Candida pump triplex. inhibition, % at 10 µM. 330,000 compounds, 0.44% hits;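 active = plate passing quality check with inhibition over a set limit, or well fluorescence over plate mean plus 4 SD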;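 also: Nile Red retained in pooled yeast measured as flow cytometry median fluorescence; 0% = buffer negative control and 100% = Enniatin B positive control; higher means more Nile Red kept so more efflux inhibition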
HDAC3 inh: HDAC3 deacetylase inhibitors, primary screen, biochemical, fluorescence, cell-free homogeneous; recombinant HDAC3, fluorogenic peptide/trypsin coupled; AID 2718, 2010; Histone deacetylase 3 (Homo sapiens), O15379; 320,000 compounds, 0.15% hits; inhibition, % at 8.3 µM; in the data active = inhibition above about 26%, passing the limit was not always enough; inconclusive = no clear call, values can overlap the other calls
Target sequence (O15379 whole entry, looked up): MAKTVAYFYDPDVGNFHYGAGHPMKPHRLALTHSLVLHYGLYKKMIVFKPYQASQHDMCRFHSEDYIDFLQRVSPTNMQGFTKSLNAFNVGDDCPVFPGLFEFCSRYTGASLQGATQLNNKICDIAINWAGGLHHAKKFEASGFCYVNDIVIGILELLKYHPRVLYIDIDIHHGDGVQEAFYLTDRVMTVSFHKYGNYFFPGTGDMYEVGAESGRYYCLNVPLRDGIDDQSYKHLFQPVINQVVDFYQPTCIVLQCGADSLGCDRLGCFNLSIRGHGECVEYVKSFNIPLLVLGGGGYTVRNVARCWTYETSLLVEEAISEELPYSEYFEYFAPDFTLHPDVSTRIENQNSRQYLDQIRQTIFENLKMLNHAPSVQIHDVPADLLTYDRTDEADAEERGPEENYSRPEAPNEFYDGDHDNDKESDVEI
T cruzi repl: inhibitors of intracellular T. cruzi growth, primary screen, luminescence, NIH3T3 host cells | 300,000 compounds, 1.4% hits | T. cruzi beta-gal in NIH3T3, 90 h | AID 1885, 2009 | inhibition, % (test concentration not listed);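 active = mean inhibition across valid replicates above about 55%, limit read from the data; inconclusive = mean below that limit but half or more replicates reach it; inactive = mean below it, under half of replicates reach it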;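 also: signal also drops with host cell toxicity which is not excluded here; 0% = plate median of DMSO wells and 100% = zero luminescence signal; higher percent means less beta-gal luminescence so fewer parasites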
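Material: NIH/3T3 host cells with β-galactosidase reporter T. cruzi; Input: 5,000 host fibroblasts per well; Medium: DMEM, 2% fetal bovine serum; Compound: 50 nL DMSO compound solution per well; Schedule: 3 h host attachment, then at least 90 h co-culture; Detection: luminescent β-galactosidase signal after 60 min lysis.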
* marks the source's active call; other numbers are inactive results; u = inconclusive; x = no result given. An excerpt weighted towards active compounds, which were near 2.2% of everything screened.

SMILES	PolyA inh	AI-2 QS modul	Efflux pump mplx	HDAC3 inh	T cruzi repl
COc1ccc(C(C(=O)NC(C)(C)C)N(C(=O)CCC(=O)Nc2cc(C)on2)c2c(C)cccc2C)cc1 (stereo not drawn)	-1	13	0	-3	-3
COc1cc2cnc(-c3cccnc3)cc2cc1OC	x	x	0	-2	x
CCCOc1ccc(-c2nn(-c3ccccc3)cc2/C=C2\SC(N)=NC2=O)cc1C	-4	48	0	1	56*
O=C(N/N=C/c1ccccc1F)NC12CC3CC(CC(C3)C1)C2	4	42	0	-2	57*
COc1ccc(NS(=O)(=O)c2ccc3ccccc3c2)c2ncccc12	-13	23	0	3	57*
O=C(NCC(c1cccnc1)N1CCN(c2ccc(F)cc2)CC1)c1ccc(F)cc1 (stereo not drawn)	6	40	0	-4	60*
Cc1ccc(-c2nc(NC(=O)c3nn(C)cc3[N+](=O)[O-])sc2C)cc1	1	7	0	-3	26
COc1cc(NC(=S)N2CCN(S(=O)(=O)c3ccccc3)CC2)cc(OC)c1	x	21	0	0	x
Cc1ccccc1OCC(=O)OCC(=O)NC1CC1	x	x	0	-11	x
Cn1ccc(NC(=O)c2ccc(Cl)cc2Cl)n1	x	x	0	8	x
O=[N+]([O-])c1ccc(Sc2cccc3cccnc23)c2cccnc12	-35	4	0	1	86*
Cc1cc(Br)ccc1OCCN1CCCC1	9	27	0	-1	73*
Cc1ccc(S(=O)(=O)Nc2ccc3cn[nH]c3c2)cc1	x	x	0	-2	x
CCCCOc1ccccc1C(=O)N(Cc1ccco1)C1CCS(=O)(=O)C1 (stereo not drawn)	11	29	0	0	-1
NS(=O)(=O)c1ccc(NC(=O)COC(=O)c2ccc(Cl)cc2[N+](=O)[O-])cc1	-8	-13	0	-3	-11
CC(=O)Nc1ccc(OS(=O)(=O)c2ccc([N+](=O)[O-])cc2)cc1	-10	21	0	-3	71*
Cc1cc2ccccn2c1C(=O)c1ccc([N+](=O)[O-])o1	-82	4	0	4	74*
COc1ccc(OC)c(NC(=O)COC(=O)CCc2ccc(S(=O)(=O)N3CCOCC3)cc2)c1	x	x	0	1	x
Cc1[nH]c2ccccc2c1C(=O)CSc1nc2cc(S(=O)(=O)N3CCCCC3)ccc2o1	16	25	0	-2	57*
CCOc1ccc(CCNC(=O)CN2C(=O)CCSc3ccccc32)cc1OCC	67*	25	0	-2	5
CN1CCN(NC(=O)Nc2cccc(Cl)c2Cl)CC1	15	2	0	-3	57*
O=C(Nc1cccc2ncccc12)c1cc([N+](=O)[O-])ccc1Cl	4	11	0	-13	-8
CN(C)c1ccc(/C=N/N=C(N)N)cc1[N+](=O)[O-]	1	1	0	12	78*
CCCCN(CC)S(=O)(=O)c1ccc(C(=O)Nc2nnc(-c3cccs3)o2)cc1	-6	67	0	2	63*
CCN1CCN(C(CNS(=O)(=O)c2ccc(C)cc2)c2cccnc2)CC1 (stereo not drawn)	-22	22	0	6	22
SMILES	PolyA inh	AI-2 QS modul	Efflux pump mplx	HDAC3 inh	T cruzi repl
Cc1nc(-c2ccccn2)nc(N(C)c2ccccc2)c1Cl	-57	12	0	5	59*
C=C1CCC2[C@](C)(CO[C@@H]3O[C@H](CO)[C@@H](O)[C@H](O)[C@H]3O)CCC[C@@]2(C)[C@@H]1CCC1=CCOC1=O (stereo partly drawn)	x	x	0	3	x
COc1c(C)cc(Br)cc1C(=O)Nc1ccc(Cc2ccncc2)cc1	1	30	1	11	61*
O=C(Cn1cnc2ccccc2c1=O)Nc1ccc2c(c1)OCCO2	-15	-69	0	-1	-5
CC(C)C1C(c2ccccc2)N(C)C(c2ccccc2)CC1(O)c1ccccc1 (stereo not drawn)	-28	31	0	6	58*
Cc1ccc(NS(=O)(=O)c2ccc(NC(=O)c3ccccc3C(=O)O)cc2)c(C)c1	-2	42	0	6	64*
COc1ccc(/C=C2/SC(=S)N(NS(=O)(=O)c3ccccc3)C2=O)cc1	-3	60	0	11	-1
Cc1ccc(NC(=O)c2cc(S(=O)(=O)N(C)C)ccc2N2CCCC2)cc1F	-9	5	0	5	11
CCOc1ccc(NC(=O)CN(C)C(=O)c2cc(C)on2)cc1OCC	22	11	0	1	-9
CC1CCCN(CCOCCSc2ccccc2)C1 (stereo not drawn)	-7	7	0	2	60*
Cc1cc(C(=O)NNc2ccccc2F)no1	-26	20	0	-2	61*
Cc1noc2ncnc(N3CCCC3)c12	2	16	0	2	3
Cc1cc(-c2ccc(S(=O)(=O)N(C)Cc3ccccc3)cc2)on1	10	-10	0	-1	14
Cc1cc(Cl)ccc1NC(=O)CN1CCN(C(=O)c2ccco2)CC1	-5	4	0	1	-8
Cc1ccc(S(=O)(=O)Nc2ccc(N3CCN(C)CC3)nc2)cc1	3	16	0	u	58*
Cc1ccc(S(=O)(=O)NCCC(=O)N2CCOCC2)cc1C	-7	8	0	-3	-11
Oc1ccccc1/C=N/Nc1cc(N2CCCC2)nc(N2CCCC2)n1	-16	18	0	10	57*
Cc1ccc(CS(=O)Cc2ccc(C(=O)N3CCN(c4ccccc4)CC3)o2)cc1 (stereo not drawn)	-8	19	0	-3	56*
Cc1ccc2sc(N(CCCN(C)C)C(=O)c3ccc(S(=O)(=O)N4CCOCC4)cc3)nc2c1C	-7	13	0	u	66*
CCN(CC(=O)Nc1cc(Cl)ccc1C)C(=O)CCOc1ccccc1C	4	9	-1	-3	4
Cc1cc(C)n(-c2ccc3cccc(NS(C)(=O)=O)c3n2)n1	-12	19	0	-6	60*
Cc1ccc(C(C)C)cc1OCC(=O)Nc1ccc(N2CCCCC2)cc1	1	7	0	1	63*
Cc1cccc(C(=O)NC(=S)NNC(=O)Cc2ccccc2)c1	-38	-91*	0	6	-22
